{"source": "ChEMBL document CHEMBL1131263", "about": "“Substituted tetrahydropyrrolo[2,1-b]oxazol-5(6H)-ones and tetrahydropyrrolo[2,1-b]thiazol-5(6H)-ones as hypoglycemic agents” (1998)", "data": [{"assay": "lowest concentration at which glucose utilized was greater than or equal to 140% of control value tested in a glucose utilization L6 myocyte in vitro assay", "assay_type": "functional, Rattus norvegicus", "method_in_brief": "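Differentiated rat L6 myotubes (day 11 or 13 after plating) exposed 20 h to compound in serum-free DMEM with 15 mM glucose and 1% final DMSO. Tested in quadruplicate at 3, 10, 30, 100, 300 µM. Glucose left in the medium read by glucose oxidase. Value is the lowest concentration giving at least 40% more utilization than control.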", "units": {"Lowest effective concentration for glucose utilization ≥140% of control": "µM"}, "values": [{"compound": "CC1(C)C[C@]2(c3ccc(Cl)cc3)O[C@H](COc3ccc(Cl)cc3)CN2C1=O", "Lowest effective concentration for glucose utilization ≥140% of control": 30}, {"compound": "O=C1CC[C@]2(c3ccc(Cl)cc3)O[C@H](CO)CN12", "Lowest effective concentration for glucose utilization ≥140% of control": ">300"}, {"compound": "O=C1CC[C@]2(c3ccc(Cl)cc3)O[C@@H](CCc3ccccc3)CN12", "Lowest effective concentration for glucose utilization ≥140% of control": ">300"}, {"compound": "CC(C)(C)[C@]12CCC(=O)N1C[C@@H](COc1ccc(Cl)cc1)O2", "Lowest effective concentration for glucose utilization ≥140% of control": ">300"}, {"compound": "CC(=O)N1C[C@@H](COc2ccc(Cl)cc2)O[C@@H]1c1ccc(Cl)cc1", "Lowest effective concentration for glucose utilization ≥140% of control": 100}, {"compound": "O=C(c1ccccc1)N1C[C@@H](COc2ccc(Cl)cc2)O[C@@H]1c1ccc(Cl)c(Cl)c1", "Lowest effective concentration for glucose utilization ≥140% of control": ">300"}, {"compound": "CC(=O)N1CCS[C@@H]1c1ccc(Cl)cc1", "Lowest effective concentration for glucose utilization ≥140% of control": ">300"}, {"compound": "O=C1CC[C@]2(c3ccccc3)OC[C@H](O)CN12", "Lowest effective concentration for glucose utilization ≥140% of control": ">300"}, {"compound": "O=C(O)c1cc(CO)on1", "Lowest effective concentration for glucose utilization ≥140% of control": ">300"}, {"compound": "C/N=C(\\S)N1CCO[C@@H]1c1ccc(Cl)cc1", "Lowest effective concentration for glucose utilization ≥140% of control": ">300"}, {"compound": "O=C1CC[C@]2(c3ccncc3)O[C@@H](COc3ccc(Cl)cc3)CN12", "Lowest effective concentration for glucose utilization ≥140% of control": 100}, {"compound": "CC(C)(C)c1cc(CO)on1", "Lowest effective concentration for glucose utilization ≥140% of control": ">300"}, {"compound": "OCc1cc(-c2ccccc2)no1", "Lowest effective concentration for glucose utilization ≥140% of control": ">300"}, {"compound": "CC(C)(C)OC[C@@H]1CN2C(=O)CC[C@]2(c2ccc(Cl)cc2)O1", "Lowest effective concentration for glucose utilization ≥140% of control": 300}, {"compound": "OCc1cc(Cc2ccccc2)no1", "Lowest effective concentration for glucose utilization ≥140% of control": ">300"}, {"compound": "O=C1CC[C@]2(c3ccccc3)OC[C@@H](O)CN12", "Lowest effective concentration for glucose utilization ≥140% of control": ">300"}, {"compound": "O=C1CC[C@]2(c3ccc(Cl)cc3)O[C@H](COc3ccc(Cl)cc3)CCN12", "Lowest effective concentration for glucose utilization ≥140% of control": ">300"}, {"compound": "O=C1CC[C@]2(C3CCCCC3)O[C@@H](COc3ccc(Cl)cc3)CN12", "Lowest effective concentration for glucose utilization ≥140% of control": ">300"}, {"compound": "O=C1CC[C@]2(c3ccc(Cl)cc3)O[C@H](CCc3ccccc3)CN12", "Lowest effective concentration for glucose utilization ≥140% of control": ">300"}, {"compound": "O=C1CC[C@]2(c3ccc(Cl)c(C(F)(F)F)c3)O[C@@H](COc3ccc(Cl)cc3)CN12", "Lowest effective concentration for glucose utilization ≥140% of control": 300}, {"compound": "CC(=O)N1C[C@@H](COc2ccc(Cl)cc2)S[C@@H]1c1ccc(Cl)cc1", "Lowest effective concentration for glucose utilization ≥140% of control": 300}, {"compound": "Cc1cc(CO)on1", "Lowest effective concentration for glucose utilization ≥140% of control": ">300"}, {"compound": "O=C1CC[C@]2(c3ccc(Cl)c(Cl)c3)O[C@@H](CSc3ccc(Cl)cc3)CN12", "Lowest effective concentration for glucose utilization ≥140% of control": 100}, {"compound": "O=C1CCC[C@]2(c3ccccc3)O[C@@H](COc3ccc(Cl)cc3)CN12", "Lowest effective concentration for glucose utilization ≥140% of control": ">300"}, {"compound": "CC(=O)c1cc(CO)on1", "Lowest effective concentration for glucose utilization ≥140% of control": ">300"}, {"compound": "CC(C)(O)c1cc(-c2ccc(Cl)cc2)no1", "Lowest effective concentration for glucose utilization ≥140% of control": 100}, {"compound": "O=C1CC[C@]2(c3ccc(Cl)c(Cl)c3)OC(COc3ccc(Cl)cc3)CN12", "note": "(single isomer, unassigned)", "Lowest effective concentration for glucose utilization ≥140% of control": ">300"}, {"compound": "CC(=O)N(C[C@@H]1CN2C(=O)CC[C@]2(c2ccc(Cl)cc2)O1)c1ccc(Cl)cc1", "Lowest effective concentration for glucose utilization ≥140% of control": ">300"}, {"compound": "CC(=O)N1C[C@H](COc2ccc(Cl)cc2)O[C@@H]1c1ccc(Cl)c(C(F)(F)F)c1", "Lowest effective concentration for glucose utilization ≥140% of control": 30}, {"compound": "O=C1CC[C@]2(c3ccc(Cl)cc3)O[C@H](CNc3ccc(Cl)cc3)CN12", "Lowest effective concentration for glucose utilization ≥140% of control": ">300"}, {"compound": "O=C1CC[C@]2(c3ccc(-c4ccccc4)cc3)O[C@@H](COc3ccc(Cl)cc3)CN12", "Lowest effective concentration for glucose utilization ≥140% of control": ">300"}, {"compound": "O=C1CC[C@]2(c3ccc(Cl)c(Cl)c3)O[C@H](CSc3ccc(Cl)cc3)CN12", "Lowest effective concentration for glucose utilization ≥140% of control": 100}, {"compound": "CNC(=O)N1CCS[C@@H]1c1ccc(Cl)cc1", "Lowest effective concentration for glucose utilization ≥140% of control": 300}, {"compound": "CC(=O)N1C[C@H](COc2ccc(Cl)cc2)O[C@@H]1c1ccc(Cl)c(Cl)c1", "Lowest effective concentration for glucose utilization ≥140% of control": 30}, {"compound": "CC1(C)C[C@]2(c3ccc(Oc4ccccc4)cc3)O[C@H](COc3ccc(Cl)cc3)CN2C1=O", "Lowest effective concentration for glucose utilization ≥140% of control": 30}, {"compound": "CC1(C)C[C@]2(c3ccc(Cl)cc3)O[C@@H](COc3ccc(Cl)cc3)CN2C1=O", "Lowest effective concentration for glucose utilization ≥140% of control": 100}, {"compound": "O=C1CC[C@]2(C3CCCCC3)O[C@H](COc3ccc(Cl)cc3)CN12", "Lowest effective concentration for glucose utilization ≥140% of control": 100}, {"compound": "CC1(C)C[C@]2(c3ccc(Oc4ccccc4)cc3)OCCN2C1=O", "Lowest effective concentration for glucose utilization ≥140% of control": 10}, {"compound": "CS(=O)(=O)N1C[C@H](COc2ccc(Cl)cc2)O[C@@H]1c1ccc(Cl)c(Cl)c1", "Lowest effective concentration for glucose utilization ≥140% of control": 30}, {"compound": "COC(=O)c1cc(CO)on1", "Lowest effective concentration for glucose utilization ≥140% of control": ">300"}, {"compound": "COc1ccc([C@]23CCC(=O)N2C[C@H](COc2ccc(Cl)cc2)O3)cc1", "Lowest effective concentration for glucose utilization ≥140% of control": ">300"}, {"compound": "CS(=O)(=O)N1C[C@@H](COc2ccc(Cl)cc2)O[C@@H]1c1ccc(Cl)c(Cl)c1", "Lowest effective concentration for glucose utilization ≥140% of control": 30}, {"compound": "O=C1CC[C@]2(c3cccnc3)O[C@@H](COc3ccc(Cl)cc3)CN12", "Lowest effective concentration for glucose utilization ≥140% of control": 300}, {"compound": "C/N=C(\\S)N1CCS[C@@H]1c1ccc(Cl)cc1", "Lowest effective concentration for glucose utilization ≥140% of control": 300}, {"compound": "CN(C)C(=N)NC(=N)N.Cl", "note": "[METFORMIN HYDROCHLORIDE]", "Lowest effective concentration for glucose utilization ≥140% of control": 1000}, {"compound": "Cc1c(C)c2c(c(C)c1O)CCC(C)(COc1ccc(CC3SC(=O)NC3=O)cc1)O2", "note": "(centres undefined) [TROGLITAZONE]", "Lowest effective concentration for glucose utilization ≥140% of control": 30}, {"compound": "O=C1CC[C@]2(c3ccc(Cl)cc3)O[C@@H](CO)CN12", "Lowest effective concentration for glucose utilization ≥140% of control": ">300"}, {"compound": "C=CCOC[C@@H]1CN2C(=O)CC[C@]2(c2ccc(Cl)cc2)O1", "Lowest effective concentration for glucose utilization ≥140% of control": ">300"}, {"compound": "CC(=O)N1C[C@H](COc2ccc(Cl)cc2)S[C@@H]1c1ccc(Cl)cc1", "Lowest effective concentration for glucose utilization ≥140% of control": 30}, {"compound": "COCc1cc(-c2ccc(Cl)cc2)no1", "Lowest effective concentration for glucose utilization ≥140% of control": 100}, {"compound": "O=C1CC[C@]2(c3ccc(Cl)c(C(F)(F)F)c3)O[C@H](COc3ccc(Cl)cc3)CN12", "Lowest effective concentration for glucose utilization ≥140% of control": 10}, {"compound": "CNC(=O)N1CCO[C@@H]1c1ccc(Cl)cc1", "Lowest effective concentration for glucose utilization ≥140% of control": ">300"}, {"compound": "CC(C)(C)[C@]12CCC(=O)N1C[C@H](COc1ccc(Cl)cc1)O2", "Lowest effective concentration for glucose utilization ≥140% of control": ">300"}, {"compound": "CC(C)C(=O)N1C[C@@H](COc2ccc(Cl)cc2)O[C@@H]1c1ccc(Cl)c(Cl)c1", "Lowest effective concentration for glucose utilization ≥140% of control": 30}, {"compound": "COc1ccc([C@H]2O[C@@H](COc3ccc(Cl)cc3)CN2C(C)=O)cc1", "Lowest effective concentration for glucose utilization ≥140% of control": ">300"}, {"compound": "O=C1CC[C@]2(c3ccc(F)cc3)O[C@@H](COc3ccc(Cl)cc3)CN12", "Lowest effective concentration for glucose utilization ≥140% of control": ">300"}, {"compound": "O=C1CC[C@]2(c3ccc4oc5ccccc5c4c3)O[C@@H](COc3ccc(Cl)cc3)CN12", "Lowest effective concentration for glucose utilization ≥140% of control": ">300"}, {"compound": "OCc1cc(-c2ccc(Cl)cc2Cl)no1", "Lowest effective concentration for glucose utilization ≥140% of control": 300}, {"compound": "O=C(Nc1ccccc1)N1C[C@@H](COc2ccc(Cl)cc2)O[C@@H]1c1ccc(Cl)c(Cl)c1", "Lowest effective concentration for glucose utilization ≥140% of control": 30}, {"compound": "COC(=O)N1C[C@@H](COc2ccc(Cl)cc2)O[C@@H]1c1ccc(Cl)c(Cl)c1", "Lowest effective concentration for glucose utilization ≥140% of control": 300}, {"compound": "O=C(Nc1ccccc1)N1C[C@H](COc2ccc(Cl)cc2)O[C@@H]1c1ccc(Cl)c(Cl)c1", "Lowest effective concentration for glucose utilization ≥140% of control": 30}, {"compound": "Clc1ccc(OCc2cc(-c3ccc(Cl)cc3)no2)cc1", "Lowest effective concentration for glucose utilization ≥140% of control": ">300"}, {"compound": "OCCc1cc(-c2ccc(Cl)cc2)no1", "Lowest effective concentration for glucose utilization ≥140% of control": 100}, {"compound": "O=C1CC[C@]2(c3ccncc3)O[C@H](COc3ccc(Cl)cc3)CN12", "Lowest effective concentration for glucose utilization ≥140% of control": 30}, {"compound": "O=C1CC[C@]2(c3c[nH]c4ccccc34)O[C@H](COc3ccc(Cl)cc3)CN12", "Lowest effective concentration for glucose utilization ≥140% of control": ">300"}, {"compound": "O=C(c1ccccc1)N1C[C@H](COc2ccc(Cl)cc2)O[C@@H]1c1ccc(Cl)c(Cl)c1", "Lowest effective concentration for glucose utilization ≥140% of control": 300}, {"compound": "O=C1CCC[C@]2(c3ccc(Cl)cc3)SCCN12", "Lowest effective concentration for glucose utilization ≥140% of control": ">300"}, {"compound": "O=C1CC[C@]2(c3ccc(Cl)c(Cl)c3)O[C@H](COc3ccc(Cl)cc3)CN12", "Lowest effective concentration for glucose utilization ≥140% of control": 10}, {"compound": "O=C1CC[C@]2(c3ccc(Cl)c(Cl)c3)O[C@@H](COc3ccc(Cl)cc3)CN12", "Lowest effective concentration for glucose utilization ≥140% of control": 30}, {"compound": "OCc1cc(-c2ccc(Cl)c(Cl)c2)no1", "Lowest effective concentration for glucose utilization ≥140% of control": 30}, {"compound": "C[C@]12CCC(=O)N1C[C@@H](COc1ccc(Cl)cc1)O2", "Lowest effective concentration for glucose utilization ≥140% of control": ">300"}, {"compound": "COC(=O)COC[C@@H]1CN2C(=O)CC[C@]2(c2ccc(Cl)cc2)O1", "Lowest effective concentration for glucose utilization ≥140% of control": ">300"}, {"compound": "COc1ccc([C@H]2O[C@H](COc3ccc(Cl)cc3)CN2C(C)=O)cc1", "Lowest effective concentration for glucose utilization ≥140% of control": ">300"}, {"compound": "O=C1CCC[C@]2(c3ccc(Oc4ccccc4)cc3)O[C@H](COc3ccc(Cl)cc3)CN12", "Lowest effective concentration for glucose utilization ≥140% of control": 100}, {"compound": "CS(=O)(=O)N1CCS[C@@H]1c1ccc(Cl)cc1", "Lowest effective concentration for glucose utilization ≥140% of control": 300}, {"compound": "O=C1CC[C@]2(c3ccc(Cl)cc3)O[C@H](COCCO)CN12", "Lowest effective concentration for glucose utilization ≥140% of control": ">300"}, {"compound": "O=C1CC[C@]2(c3cccc4ccccc34)O[C@H](COc3ccc(Cl)cc3)CN12", "Lowest effective concentration for glucose utilization ≥140% of control": ">300"}, {"compound": "CC(=O)N1C[C@@H](COc2ccc(Cl)cc2)O[C@@H]1c1ccc(Cl)c(C(F)(F)F)c1", "Lowest effective concentration for glucose utilization ≥140% of control": 30}, {"compound": "O=C1CC[C@]2(c3ccc(Cl)cc3)O[C@@H](CNc3ccc(Cl)cc3)CN12", "Lowest effective concentration for glucose utilization ≥140% of control": ">300"}]}]}
